Results from ChEMBL document CHEMBL3244318, “Prostaglandins and congeners. 14. Synthesis and bronchodilator activity of dl-16,16-trimethyleneprostaglandins” (1977).
Calls of active or inactive are those of the source. No cut-off for these calls is given here.

Tests used:
Cavia porcellus [1] = test: Bronchodilatory activity in iv dosed Hartley guinea pig assessed as inhibition of serotonin-induced constriction at 3.2 mg/kg, iv of total 3 to 4 doses at 15 mins interval starting 2 mins post challenge; format: functional
In short: (§1)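 Artificially ventilated, curarized guinea pigs. Spasmogen was given IV in 12-s injections every 5 min, adjusted to raise tracheal pressure by 20-50 cm water. After three similar control spasms, drug was infused IV over 1 min. Sodium salts were given in water and esters in 10% aqueous ethanol. Read-out was % variation of spasm amplitude versus control, in at least four animals per spasmogen.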

Cavia porcellus [2] = test: Bronchodilatory activity in iv dosed Hartley guinea pig assessed as inhibition of acetylcholine-induced constriction at 3.2 mg/kg, iv of total 3 to 4 doses at 15 mins interval starting 2 mins post challenge; format: functional; in short: as §1
Cavia porcellus [3] = test: Bronchodilatory activity in iv dosed Hartley guinea pig assessed as inhibition of histamine-induced constriction at 3.2 mg/kg, iv of total 3 to 4 doses at 15 mins interval starting 2 mins post challenge; format: functional; in short: as §1
Canis familiaris = test: Bronchodilatory activity in anesthetized dog assessed as inhibition of pilocarpine-induced bronchospasms compound administered through aerosol 15 mins post challenge measured up to 1 hr; format: functional, organism-based; conditions: Canis lupus familiaris
Cavia porcellus [4] = test: Bronchodilatory activity in iv dosed Hartley guinea pig assessed as inhibition of histamine-induced constriction compound of total 3 to 4 doses at 15 mins interval starting first dose 2 mins post challenge; format: functional
In short: (§2)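 Ventilated, curarized guinea pigs received repeated 12-s IV spasmogen injections every 5 min, tuned to a 20-50 cm water rise in tracheal pressure. Three or four logarithmically spaced IV doses were given over 1 min, at 15-min intervals, with at least four animals per spasmogen. ED50 is the dose giving -50% spasm variation, taken from a semilog regression. When -50% was not reached, ED50 is reported as greater than the top dose.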

Cavia porcellus [5] = test: Bronchodilatory activity in iv dosed Hartley guinea pig assessed as inhibition of serotonin-induced constriction compound of total 3 to 4 doses at 15 mins interval starting first dose 2 mins post challenge; format: functional; in short: as §2
Cavia porcellus [6] = test: Bronchodilatory activity in iv dosed Hartley guinea pig assessed as inhibition of acetylcholine-induced constriction compound of total 3 to 4 doses at 15 mins interval starting first dose 2 mins post challenge; format: functional; in short: as §2
[7] = Cavia porcellus, Hartley, iv, read-out: ED50

Row | Compound | inhibition in vivo at 3.2 mg/kg (Cavia porcellus [1]) | inhibition in vivo at 3.2 mg/kg (Cavia porcellus [2]) | inhibition in vivo at 3.2 mg/kg (Cavia porcellus [3]) | ED50 (Cavia porcellus [4]; [7]) | ED50 (Cavia porcellus [5]) | further results
1 | CCCCC1([C@@H](O)/C=C/C2CCC(=O)[C@@H]2CCCCC(C)(C)CC(=O)O)CCC1 (mixture of isomers) | < 50% | < 50% | < 50% | – | – | –
2 | CCCCC1([C@@H](O)/C=C/C2CCC(=O)[C@@H]2C/C=C\CCCC(=O)OCC)CCC1 (mixture of isomers) | < 50% | < 50% | < 50% | – | – | –
3 | CCCCC1([C@@H](O)/C=C/C2CCC(=O)[C@@H]2CCCCCCCC(=O)O)CCC1 (mixture of isomers) | < 50% | < 50% | < 50% | – | – | –
4 | CCCCC1([C@@H](O)/C=C/C2[C@H](O)CC(=O)[C@@H]2CCCCCCC(=O)O)CCC1 (mixture of isomers) | – | – | – | 17 µg/kg | 43.9 µg/kg | inhibition (Canis familiaris): Active; ED50 (Cavia porcellus [6]; [7]): 30 µg/kg
5 | CCCCC1([C@H](O)/C=C/C2CCC(=O)[C@@H]2CCCCCCC(=O)O)CCC1 (mixture of isomers) | – | – | – | 2.4 µg/kg | – | ED50 (Cavia porcellus [6]; Cavia porcellus, Hartley, iv): 47.8 µg/kg
6 | CCCCC1([C@@H](O)/C=C/C2CCC(=O)[C@@H]2CCCCCCCCC(=O)O)CCC1 (mixture of isomers) | < 50% | < 50% | < 50% | – | – | –
7 | CCCCC1([C@@H](O)/C=C/C2CCC(=O)[C@@H]2CCCCCCC(=O)OCC)CCC1 (mixture of isomers) | – | – | – | 32 µg/kg | – | ED50 (Cavia porcellus [6]; [7]): 2.06 µg/kg
8 | CCCCC1([C@H](O)/C=C/C2CCC(=O)[C@@H]2CCCCC(C)(C)CC(=O)O)CCC1 (mixture of isomers) | < 50% | < 50% | < 50% | – | – | –
9 | CCCCC1([C@@H](O)/C=C/C2CCC(=O)[C@@H]2CCCCSCC(=O)OCC)CCC1 (mixture of isomers) | < 50% | < 50% | – | > 672 µg/kg | – | –
10 | CCCCC1([C@@H](O)/C=C/C2[C@H](O)CC(=O)[C@@H]2C/C=C\CCCC(=O)O)CCC1 (mixture of isomers) | – | – | – | 48.4 µg/kg | 305 µg/kg | ED50 (Cavia porcellus [6]; [7]): 32 µg/kg
11 | CCCCC1([C@H](O)/C=C/C2CCC(=O)[C@@H]2CCCCCC(=O)O)CCC1 (mixture of isomers) | – | – | – | 32 µg/kg | 32 µg/kg | ED50 (Cavia porcellus [6]; [7]): 320 µg/kg
12 | CCCCC1([C@H](O)/C=C/C2CCC(=O)[C@@H]2CCCCC(C)(C)CC(=O)OCC)CCC1 (mixture of isomers) | < 50% | < 50% | < 50% | – | – | –
13 | CCCCC1([C@H](O)/C=C/C2CCC(=O)[C@@H]2CCCCSCC(=O)OCC)CCC1 (mixture of isomers) | – | – | – | 30 µg/kg | 300 µg/kg | ED50 (Cavia porcellus [6]; [7]): 909 µg/kg
14 | CCCC1([C@@H](O)/C=C/C2[C@H](O)CC(=O)[C@@H]2C/C=C\CCCC(=O)O)CCC1 (mixture of isomers) | – | < 50% | – | 46.7 µg/kg | 265 µg/kg | –
15 | CCCCC1([C@H](O)/C=C/C2[C@H](O)CC(=O)[C@@H]2CCCCCCC(=O)O)CCC1 (mixture of isomers) | – | – | – | – | 1.26 µg/kg | inhibition (Canis familiaris): Active; ED50 (Cavia porcellus [4]): 0.555 µg/kg; ED50 (Cavia porcellus [6]; [7]): 1.45 µg/kg
16 | CCCCC1([C@H](O)/C=C/C2CCC(=O)[C@@H]2CCCCCCC(=O)OCC)CCC1 (mixture of isomers) | – | – | – | 15.1 µg/kg | 409 µg/kg | –
17 | CCCCC[C@H](O)/C=C/[C@H]1[C@H](O)CC(=O)[C@@H]1CCCCCCC(=O)O [ALPROSTADIL] | – | – | – | 0.7 µg/kg | 1.07 µg/kg | inhibition (Canis familiaris): Active; ED50 (Cavia porcellus [6]): 3.3 µg/kg

Row | Compound | inhibition in vivo at 3.2 mg/kg (Cavia porcellus [1]) | inhibition in vivo at 3.2 mg/kg (Cavia porcellus [2]) | inhibition in vivo at 3.2 mg/kg (Cavia porcellus [3]) | ED50 (Cavia porcellus [4]; [7]) | ED50 (Cavia porcellus [5]) | further results
18 | CCCCC1([C@@H](O)/C=C/C2CCC(=O)[C@@H]2CCCCCCC(=O)O)CCC1 (mixture of isomers) | – | < 50% | – | 13.9 µg/kg | 20.3 µg/kg | –
19 | CCCCC1([C@@H](O)/C=C/C2CCC(=O)[C@@H]2CCCCCCCCC(=O)OCC)CCC1 (mixture of isomers) | < 50% | < 50% | < 50% | – | – | –
20 | CCCCC1([C@H](O)/C=C/C2CCC(=O)[C@@H]2CCCCCCCCC(=O)O)CCC1 (mixture of isomers) | < 50% | < 50% | < 50% | – | – | –
21 | CCCC1([C@H](O)/C=C/C2[C@H](O)CC(=O)[C@@H]2C/C=C\CCCC(=O)O)CCC1 (mixture of isomers) | – | – | – | – | 3 µg/kg | ED50 (Cavia porcellus [4]): 0.0979 µg/kg; ED50 (Cavia porcellus [6]; [7]): 3 µg/kg
22 | CCCCC1([C@H](O)/C=C/C2CCC(=O)[C@@H]2CCCCCCCC(=O)OCC)CCC1 (mixture of isomers) | < 50% | < 50% | < 50% | – | – | –
23 | CCCCC1([C@H](O)/C=C/C2CCC(=O)[C@@H]2CCCCSCC(=O)O)CCC1 (mixture of isomers) | – | < 50% | – | 91.2 µg/kg | 171 µg/kg | –
24 | CCCCC1([C@H](O)/C=C/C2CCC(=O)[C@@H]2CCCCCC(=O)OCC)CCC1 (mixture of isomers) | < 50% | < 50% | < 50% | – | – | –
25 | CCCCC1([C@@H](O)/C=C/C2CCC(=O)[C@@H]2CCCCC(C)(C)CC(=O)OCC)CCC1 (mixture of isomers) | < 50% | < 50% | < 50% | – | – | –
26 | CCCCC1([C@H](O)/C=C/C2CCC(=O)[C@@H]2C/C=C\CCCC(=O)OCC)CCC1 (mixture of isomers) | – | – | – | 221 µg/kg | 135 µg/kg | –
27 | CCCCC1([C@H](O)/C=C/C2[C@H](O)CC(=O)[C@@H]2C/C=C\CCCC(=O)O)CCC1 (mixture of isomers) | – | – | – | 1.54 µg/kg | 2.51 µg/kg | ED50 (Cavia porcellus [6]; [7]): 1.06 µg/kg
28 | CCCCC1([C@@H](O)/C=C/C2CCC(=O)[C@@H]2C/C=C\CCCC(=O)O)CCC1 (mixture of isomers) | – | < 50% | < 50% | – | – | –
29 | CCCCC1([C@H](O)/C=C/C2CCC(=O)[C@@H]2CCCCCCCC(=O)O)CCC1 (mixture of isomers) | < 50% | < 50% | < 50% | – | – | –
30 | CCCCC1([C@H](O)/C=C/C2CCC(=O)[C@@H]2C/C=C\CCCC(=O)O)CCC1 (mixture of isomers) | – | – | – | 2.2 µg/kg | 7.67 µg/kg | ED50 (Cavia porcellus [6]; [7]): 24.2 µg/kg
31 | CCCCC1([C@@H](O)/C=C/C2CCC(=O)[C@@H]2CCCCSCC(=O)O)CCC1 (mixture of isomers) | < 50% | < 50% | – | 606 µg/kg | – | –
32 | CCCCC1([C@H](O)/C=C/C2CCC(=O)[C@@H]2CCCCCCCCC(=O)OCC)CCC1 (mixture of isomers) | – | < 50% | – | 6210 µg/kg | 4380 µg/kg | –
33 | CCCCC1([C@@H](O)/C=C/C2CCC(=O)[C@@H]2CCCCCCCC(=O)OCC)CCC1 (mixture of isomers) | < 50% | < 50% | < 50% | – | – | –
